Compound activity from PubChem.
GPR7 antagonist – antagonists of human GPR7 (neuropeptides B/W receptor 1); inhibition, % at 4.4 µM; 1.1% of 290,000 active; P48145; GPR7-expressing cells, fluorescence antagonist assay; in the data active = inhibition above about 16%, passing the limit was not always enough;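 note: cells stimulated with the agonist NPW; 0% = agonist with vehicle and 100% = vehicle without agonist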
OX1R antag-1 – blocks the human orexin 1 receptor | O43613 | OX1R-expressing cells, FRET antagonist read-out | inhibition, % at 6.6 µM | 1.8% of 330,000 active | AID 485270; in the data active = inhibition mostly above about 38%, no sharp cut-off; inactive = mostly below about 40%;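 note: 0% = agonist challenge alone and 100% = reference antagonist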
TAAR1 antagonist – antagonists of human TAAR1; CHO RD-HGA16 TAAR1, Fluo-8 calcium fluorescence, antagonist; inhibition, % at 3 µM; 1.5% of 360,000 active; AID 624466;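 active = inhibition above a per-plate cutoff, the mean inhibition of test compounds on that plate plus 3 SD, cut at about 49% in these data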;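 note: 0% = DMSO plus EC80 beta-PEA response and 100% = DMSO alone without agonist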
Target sequence (Q96RJ0 whole entry, looked up): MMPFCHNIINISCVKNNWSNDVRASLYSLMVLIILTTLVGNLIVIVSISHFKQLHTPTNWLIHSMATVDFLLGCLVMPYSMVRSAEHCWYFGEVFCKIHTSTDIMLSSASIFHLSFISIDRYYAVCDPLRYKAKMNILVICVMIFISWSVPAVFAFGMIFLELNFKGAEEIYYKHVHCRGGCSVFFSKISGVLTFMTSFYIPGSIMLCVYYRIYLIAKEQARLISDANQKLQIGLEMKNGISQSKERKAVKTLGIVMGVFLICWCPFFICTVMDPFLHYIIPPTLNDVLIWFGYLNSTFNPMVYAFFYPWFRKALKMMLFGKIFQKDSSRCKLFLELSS
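Material: RD-HGA16 CHO cells with stable hTAAR1 and Gα16; Dosing: single nominal final test compound concentration of 3 µM; Schedule: seeding 17-24 h prior, 75-min 37 °C, 30-min RT dye loading; Detection: kinetic Fluo-8 calcium fluorescence measurement; Measure: % inhibition from peak post-agonist over basal fluorescence ratio; Benchmarks: vehicle and agonist controls.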
OX1R antag-2 – antagonists of human orexin 1 receptor. O43613. CHO/OX1R cells, Fluo-8 calcium fluorescence, orexin A. inhibition, % at 5 µM. 0.43% of 330,000 active. AID 434989;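 active = inhibition above its plate's threshold, mean inhibition of all tested compounds on the plate plus 3 SD, cut at about 37% in these data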;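 note: 0% = orexin A challenge wells and 100% = SB-334867-A antagonist wells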
CHO parental Ca – counter-screen: ATP calcium response change in parental CHO cells. parental CHO-K1, ATP-induced calcium, Fluo-8 fluorescence. inhibition, % at 5.6 µM. 0.63% of 330,000 active;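 active = inhibition above that plate's mean sample inhibition plus 3 SD, cut at about 26% in these data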;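 note: 0% = ATP-challenged DMSO wells and 100% = DMSO wells without ATP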
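Test system: untransfected parental CHO cell line; also added: ATP stimulus; dosing: 5.6 µM, single dose; signal: calcium-sensitive Fluo-8 fluorescence; measure: percent inhibition of ATP-evoked calcium rise, normalized to controls; benchmarks: low control ATP plus DMSO, high control DMSO only; replication: one well per compound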
TAAR1 agonist – human TAAR1 agonism; Q96RJ0; CHO RD-HGA16 TAAR1, Fluo-8 calcium fluorescence; vehicle wells 0%, saturating PEA agonist 100%; activation, % at 3 µM; 0.99% of 360,000 active;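 active = activation above the mean activation of all test compounds in the run plus 3 SD, cut at about 38% in these data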
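test system = CHO RD-HGA16 cells carrying human TAAR1 plus Gα16 | schedule = 17-24 h seeding, 75 min 37 °C dye, 30 min RT | compound dosing = 3 µM single concentration | control set = DMSO and PEA EC100 | replicates = n 1 | signal = Fluo-8 fluorescence, 5 s baseline then 140 s kinetic read | measure = percent activation vs PEA EC100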
Active calls of the source: *; . = not tested or not shown. In the library only some 4.5% were active in any assay of this set; here they are far more common.

SMILES	GPR7 antagonist	OX1R antag-1	TAAR1 antagonist	OX1R antag-2	CHO parental Ca	TAAR1 agonist
COc1ccc(C(C)(C)C)cc1NC(=O)CCNC(=O)c1ccco1	-10	13	-6	-13	-8	3
COc1ccc(NC(=O)N(C)C[C@H]2Oc3ccc(NC(=O)Cn4cnnn4)cc3C(=O)N([C@H](C)CO)C[C@@H]2C)cc1	.	10	10	12	-8	4
CC(C)N(CCCNC(=O)Cn1c(=O)c2cccn2c2ccccc21)Cc1ccccc1	-8	66*	-8	28	-21	0
O=C(c1cnn2c(C(F)(F)F)cc(-c3ccc(F)cc3)nc12)N1CCc2ccccc2C1	2	37	-36	-24	-34	0
COc1ccc(NS(=O)(=O)c2cccc(C(=O)N(C)Cc3cccs3)c2)cc1	.	26	-12	-8	-6	8
COc1ccc(CCNC(=O)c2ccc([N+](=O)[O-])cc2Cl)cc1OC	.	71*	-34	4	-12	5
O=C(O)C(CO)(c1ccccc1)c1ccccc1	-4	25	-9	-14	-11	13
N#CCC(=O)N/N=C/c1cc([N+](=O)[O-])ccc1N1CCCC1	18	21	-11	-6	10	0
COc1ccc(CNC(=O)Nc2ccc(C)cc2)cc1	-21	11	1	22	37*	-1
CCCCNc1c(-c2ccc(-c3ccc(C(C)=O)cc3)c(OC)c2)nc2cc(C)ccn12	.	23	56*	24	15	3
COc1cccc(N(C(=O)c2snc(C(N)=O)c2N)C(C(=O)NCC2CCCO2)c2cccs2)c1 (stereo unspecified)	3	5	16	-31	-17	0
CCOC(=O)[C@@H](C)NS(=O)(=O)N(Cc1ccccc1)[C@H](C(=O)OC)C(C)C	.	10	7	-10	-15	2
O=C(NCc1ccccc1)C(=O)Nc1nccs1	8	4	-24	-4	-2	2
O=C(O)COc1ccccc1/C=N/Nc1ccc(S(=O)(=O)N2CCOCC2)cc1[N+](=O)[O-]	-11	63*	-21	-9	-14	2
COc1ccc(-c2nc(NC(=O)c3[nH]c(C)c(C(C)=O)c3C)sc2C)cc1	-7	19	88*	-20	-8	46*
COCCn1c(SCC#N)nnc1-c1ccccc1O	-4	6	-2	-5	0	6
OC(CNCC(c1ccc(Cl)cc1Cl)c1c[nH]c2ccccc12)c1ccccc1 (stereo unspecified)	19	3	24	17	33*	30
Cc1c(Cl)c([N+](=O)[O-])nn1CCCC(=O)N1CCN(c2ccccc2)CC1	-1	10	8	-19	-17	2
C#CCN(C)Cc1ccccc1	-12	14	-11	5	0	2
COc1ccc(S(=O)(=O)Nc2ccc3c(c2)n(C)c(=O)n3C)cc1C	14	8	9	-1	-12	8
O=C(Nc1ccc2ccccc2c1)C(c1ccc(C(F)(F)F)cc1)n1c(=O)c(-c2cc3ccccc3[nH]2)nc2ccccc21 (stereo unspecified)	.	.	-10	.	.	1
COc1ccccc1N(CC(O)Cn1c(C)nc2ccccc21)S(=O)(=O)c1ccccc1 (stereo unspecified)	1	63*	9	10	-18	4
CCCCC(=O)Nc1ccc(C(=O)Nc2ccc(S(=O)(=O)Nc3ccc(C)cc3)cc2)cc1	-10	8	12	-14	-6	0
Cc1c(C(=O)O)nn(-c2ccccc2)c(=O)c1C#N	-11	60*	5	-6	-3	0
Clc1ccc(N=c2ssnc2Cl)cc1	-13	41	18	23	10	46*
N=c1oc2cc(O)ccc2cc1C(=O)Nc1ccccn1	-4	84*	.	5	3	.
CC(=O)NC(=S)c1c(N)n(Cc2ccccc2)c(=O)n(C)c1=O	21*	4	.	-39	-8	.
CCOc1ccc(S(=O)(=O)N(C(=O)c2ccco2)c2cc3sc(=O)oc3c3ccccc23)cc1	-5	6	0	69*	82*	3
Cc1nn(C)cc1S(=O)(=O)Nc1cccc(Cl)c1	-16	12	-6	-4	2	-2
Nc1cc(Cl)ccc1C(=O)OCC(=O)N1CCCC1	-8	-9	-12	-13	-4	1
